The source of these data is ChEMBL document CHEMBL4038302, “Fibroblast Activation Protein α Activated Tripeptide Bufadienolide Antitumor Prodrug with Reduced Cardiotoxicity” (J Med Chem, 2017).

The nature of series [1]: (§1) In vivo prodrug activation in tumor of BALB/C nude mouse xenografted with human MDA-MB-231 cells assessed as FAP-alpha mediated (S)-((3S,5R,8R,9S,10S,11S,13R,14S,17R)-11,14-dihydroxy-10,13-dimethyl-12-oxo-17-(2-oxo-2H-pyran-5-yl)hexadecahydro-1H-cyclopenta[a]phenanthren-3-yl) 2-amino-3-(1H-indol-3-yl)propanoate formation at 40 umol/L by LC-MS/MS analysis. More on the design: species or system Neoplasm. In outline:
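Tumour and heart tissue weighed and homogenized on ice in PBS, pH 7.4, then incubated with prodrug at 40 μmol/L. Bufalin at 2 μmol/L added as internal standard; reaction stopped with acetonitrile and spun at 18 000g for 30 min. Active form quantified by LC-MS/MS against a standard curve of 0.625–40 μmol/L; mean ± SEM of three samples.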
(In general: In xenograft studies the graft and the host belong to different species.)

Series [2] can be described thus: as §1, with “Ratio of invivo” for “In vivo”, “formation in absence of talabostat to FAP-alpha mediated (S)-((3S,5R,8R,9S,10S,11S,13R,14S,17R)-11,14-dihydroxy-10,13-dimethyl-12-oxo-17-(2-oxo-2H-pyran-5-yl)hexadecahydro-1H-cyclopenta[a]phenanthren-3-yl) 2-amino-3-(1H-indol-3-yl)propanoate formation in presence of talabostat” for “formation”. More on the design: species or system Neoplasm.

Series [3] has as its system Mus musculus. As to the kind of experiment: Nephrotoxicity in BALB/C nude mouse xenografted with human MDA-MB-231 cells at 12 umol/kg, iv administered starting on day 5 measured after day 22 by hematoxylin-eosin staining-based assay. The format is toxicity, organism-based. As to conditions: in vivo. In short, it runs like this: (§2)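 Tissues from dosed xenograft mice fixed for 24 h and paraffin-embedded. Sections of 5 μm, H&E stained; heart, liver, spleen, lung, kidney and femur examined by a pathologist blind to treatment.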

Series [4] relates to Mus musculus. The series is described as follows: Toxicity in BALB/C nude mouse xenografted with human MDA-MB-231 cells assessed as histopathologic change in femur at 12 umol/kg, iv administered starting on day 5 measured after day 22 by hematoxylin-eosin staining-based assay. The format is organism-based. As to conditions: in vivo. In outline: as §2
The test system of series [5] is Mus musculus. As to the kind of experiment: Hepatotoxicity in BALB/C nude mouse xenografted with human MDA-MB-231 cells at 12 umol/kg, iv administered starting on day 5 measured after day 22 by hematoxylin-eosin staining-based assay. The format is toxicity, organism-based. As to conditions: in vivo. In short, it runs like this:
as §2

Series [6] concerns Mus musculus. As to the kind of experiment: Toxicity in BALB/C nude mouse xenografted with human MDA-MB-231 cells assessed as histopathologic change in spleen at 12 umol/kg, iv administered starting on day 5 measured after day 22 by hematoxylin-eosin staining-based assay. The format is organism-based. As to conditions: in vivo. In outline: as §2
Series [7] deals with Mus musculus. The series is described as follows: Toxicity in BALB/C nude mouse xenografted with human MDA-MB-231 cells assessed as histopathologic change in lungh at 12 umol/kg, iv administered starting on day 5 measured after day 22 by hematoxylin-eosin staining-based assay. The format is organism-based. As to conditions: in vivo. In short, it runs like this:
as §2

Series [8] has as its system Mus musculus. As to the kind of experiment: Toxicity in BALB/C nude mouse xenografted with human MDA-MB-231 cells assessed as abnormal behavioral at 12 umol/kg, iv administered starting on day 5 measured after day 22. The format is organism-based. As to conditions: in vivo.
The next series deals with MCF7. As to the kind of experiment: Antiproliferative activity against FAP-alpha deficient human MCF7 cells incubated for 48 hrs by MTT assay. As to conditions: MCF7, 48 h. The format is functional, cell-based. In outline: (§3)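 Cells grown in DMEM with 10% FBS and 1% penicillin-streptomycin at 37 °C, 5% CO2; 10% heat-inactivated FBS used during cytotoxicity testing to exclude serum FAP activity. Viability read by MTT; IC50 as mean ± SEM of at least three independent experiments. Transfected lines were made from MDA-MB-231 with human FAPα plasmid or empty pCMV6-Entry vector and checked by Western blot at 48 h.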
(Tetrazolium assays rely on reduction of a dye to a coloured formazan, in cell work by metabolically active cells.)

Series [9] relates to MDA-MB-231. As to the kind of experiment: Antiproliferative activity against FAP-alpha deficient human MDA-MB-231 cells incubated for 48 hrs by MTT assay. The format is functional, cell-based. As to conditions: MDA-MB-231, 48 h. In short, it runs like this: as §3
Series [10] deals with MDA-MB-231. As to the kind of experiment: Antitumor activity against human MDA-MB-231 cells xenografted in BALB/C nude mouse assessed as tumor weight at 12 umol/kg, iv administered starting on day 5 measured after day 22 (reference value: 0.67 +/- 0.14 g). The format is functional. In outline:
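Female BALB/C mice inoculated subcutaneously in the back with 1 × 10^7 MDA-MB-231 cells in Matrigel–PBS (1:1). From day 5, daily iv dosing in 5% Solutol-HS15 vehicle, with a vehicle control group. Tumours measured by caliper every 2 days (v = 0.5 × a × b²); tumour weight as mean ± SEM, n = 6, one-way ANOVA with Tukey's test.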

Series [11] deals with MDA-MB-231. As to the kind of experiment: Antiproliferative activity against human MDA-MB-231 cells transfected with human FAP-alpha incubated for 48 hrs by MTT assay. The format is functional, cell-based. As to conditions: MDA-MB-231, 48 h. In short, it runs like this:
as §3

Series [12] concerns MDA-MB-231. As to the kind of experiment: Antitumor activity against human MDA-MB-231 cells xenografted in BALB/C nude mouse at 4 umol/kg, iv administered starting on day 5 measured after day 22 by Ki67 staining-based assay relative to control. The format is functional. In outline: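 Female BALB/C nude mice, MDA-MB-231 cells (1 × 10^7) injected subcutaneously in Matrigel–PBS 1:1. Daily iv dosing in 5% HS15 vehicle from day 5. Tumours fixed and paraffin-embedded, 5 μm sections, anti-Ki67 IHC, read blind by a pathologist. Proliferative index by image analysis, n = 6. Compared with 5% HS15 control by one-way ANOVA and Tukey's test.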

In series [13] the test system is Mus musculus. As to the kind of experiment: Cardiotoxicity in BALB/C nude mouse xenografted with human MDA-MB-231 cells assessed as change in interventricular septal diastole dimension at 12 umol/kg, iv administered starting on day 5 measured after day 22 by echocardiography. The format is toxicity, organism-based. As to conditions: in vivo. In outline: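 Same MDA-MB-231 xenograft mice, given daily iv doses in 5% HS15 from day 5. After 22 days of dosing, transthoracic echocardiography with a 21 MHz transducer under 1.5% isoflurane, supine. M-mode images taken from the parasternal short-axis view at the papillary muscle; IVSd, IVSs, LVIDd and LVIDs derived, n = 6.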

In series [14] the test system is Mus musculus. The series is described as follows: Cardiotoxicity in BALB/C nude mouse xenografted with human MDA-MB-231 cells assessed as change in LDH level at 12 umol/kg, iv administered starting on day 5 measured after day 22. The format is toxicity, organism-based. As to conditions: in vivo. In outline:
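Serum from xenograft mice given daily iv doses in 5% HS15: blood taken by cardiac puncture before sacrifice and spun at 3000 rpm for 20 min at 4 °C. D-LDH activity measured with a colorimetric kit. Mean ± SEM, n = 6; one-way ANOVA with Tukey's test against the 5% HS15 control.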

The structures appear in SMILES notation.

For `C[C@]12CC[C@H](OC(=O)[C@H](Cc3c[nH]c4ccccc34)NC(=O)[C@@H]3CCCN3C(=O)CNC(=O)OCc3ccccc3)C[C@H]1CC[C@@H]1[C@@H]2[C@H](O)C(=O)[C@]2(C)[C@@H](c3ccc(=O)oc3)CC[C@]12O`, the Drug metabolism in series [1] was found to be 19.82 µmol/L. For the same compound, the Ratio in series [2] came out at 20. For the same compound, the Activity result with Mus musculus [3], in the series with Mus musculus [4], in the series on Mus musculus [5], with Mus musculus [6], with Mus musculus [7] and in the series on Mus musculus [8] was “Non-Toxic” in each case. Moreover, the Activity in the series on MDA-MB-231 [10] is reported as 0.43 g; in the series on MDA-MB-231 [12], 45 - 50%; in the series with Mus musculus [13], “Non-Toxic”; in the series with Mus musculus [14], “Non-Toxic”. The figures for the IC50 in the series on MCF7, with MDA-MB-231 [9] and in the series with MDA-MB-231 [11] were 11.6 nM, 27 nM and 11.7 nM, respectively.

What is called IC50 is the concentration that inhibits the measured activity by half.
